≈ marks a conversion by molar mass, not a printed value. Calls of active or inactive are those of the source. No cut-off for these calls is given here.

The nature of assay [1]: Cytotoxicity against human Hep2 cells. As to conditions: HEp-2, read-out: ED50 (the source's name). It counts as functional. Put shortly:
(§1)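 Growth inhibition of cultured cells. Activity is expressed as ED50 in μg/mL.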

For assay [2], the system named is L1210. As to the kind of experiment: Antitumor activity against mouse L1210 cells assessed as increase in life span administered from day 1 to day 9 relative to control. It counts as functional. On the set-up: concentration or dose not given beside the values. A digest of the protocol:
(§2)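 In vivo assay in mice bearing leukemia L1210, dosed on days 1–9. Read-out is percent increase in life span of treated leukemic mice over untreated leukemic controls.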

In assay [3] the test system is KB. As to the kind of experiment: Cytotoxicity against human KB cells. In kind it is functional. The conditions noted are these: read-out: ED50 (the source's name). Put shortly: as §1
For assay [4], the system named is KB. Description: Cytotoxicity against human KB cells in presence of 5-amino-1H-imidazole-4-carboxamide. It counts as functional, cell-based.
Assay [5] concerns L1210. As to the kind of experiment: Antitumor activity against mouse L1210 cells assessed as increase in life span at 14 to 75 mg/kg administered from day 1 to day 9 relative to control. It counts as functional, organism-based.
In assay [6] the test system is L1210. Description: Antitumor activity against mouse L1210 cells assessed as increase in life span at 33 mg/kg administered from day 1 to day 9 relative to control. In kind it is functional. Put shortly:
as §2

Assay [7] deals with HEp-2. Description: Cytotoxicity against human Hep2 cells in presence of 5-amino-1H-imidazole-4-carboxamide. In kind it is functional, cell-based.

In the case of `CSc1cc(N)nc2[nH]cnc12`, the EC50 in assay [1] and in assay [3] was more than 22 µg/mL in each case. In addition, in assay [2], the Activity is reported as less than 15%.
Consider `Nc1cc(Cl)c2ncn([C@@H]3O[C@H](CO)[C@@H](O)[C@H]3O)c2n1`, for which the EC50 in assay [1] and in assay [3] was more than 22 µg/mL each time. Moreover, the Activity in assay [2] is on record as less than 15%.
On to `CSc1cc(N)nc2c1ncn2[C@@H]1O[C@H](CO)[C@@H](O)[C@H]1O`, for which the EC50 in assay [1] and in assay [3] was more than 22 µg/mL each time. The Activity in assay [2] is listed as less than 15%.
Regarding `Nc1cc(Cl)c2nc[nH]c2n1`, the EC50 in assay [1] is 0.3 µg/mL (≈ 1.78 µM); in assay [3] it was 1 µg/mL (≈ 5.93 µM). Besides, the outcome in assay [4], in assay [5] and in assay [7] was Active. Also, the Activity in assay [6] stood at 79%.
In the case of `Cc1ccc(S(=O)(=O)/N=c2\cc(Cl)c3ncn4c3n2C[C@H]2O[C@@H]4[C@@H]3OC(C)(C)O[C@@H]32)cc1`, the EC50 in assay [1] and in assay [3] was more than 22 µg/mL throughout. Also, in assay [2], the Activity is reported as less than 15%.
Take `Nc1cc(S)c2ncn([C@@H]3O[C@H](CO)[C@@H](O)[C@H]3O)c2n1`: the EC50 in assay [1] and in assay [3] was more than 22 µg/mL each time. Also, in assay [2], the Activity is recorded as less than 15%.
For the compound `CSc1cc(NC(C)=O)nc2[nH]cnc12`, the EC50 in assay [1] and in assay [3] was more than 22 µg/mL throughout. The Activity in assay [2] is given as less than 15%.
Turning to `CC(=O)Nc1cc(Cl)c2nc[nH]c2n1`, the EC50 in assay [1] and in assay [3] was more than 22 µg/mL in each case. The Activity in assay [2] is recorded as less than 15%.
